Experimental findings from ChEMBL document CHEMBL1124174, “Substituted benzamides. 1. Potential nondopaminergic antagonists of chemotherapy-induced nausea and emesis” (J Med Chem, 1988) are described below.

The target in one test is D(2) dopamine receptor (Rattus norvegicus, UniProt P61169). As to the kind of experiment: In vitro antagonistic activity against Dopamine receptor D2 was evaluated for the inhibition of [3H]spiperone binding. The procedure, abridged: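 Rat striatal membranes were prepared by differential centrifugation in 50 mM Tris pH 7.4 at 4 °C. Membrane protein (10 mg) was incubated 15 min at 37 °C with 0.1 nM [3H]spiperone and varying competitor concentrations. Buffer: 50 mM Tris HCl pH 7.5, 0.1% ascorbic acid, pargyline, 120 mM NaCl, 5 mM KCl, 2 mM CaCl2, 1 mM MgCl2. (+)-Butaclamol defined nonspecific binding. Bound ligand was collected by filtration and scintillation counted. IC50 by log-logit regression.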

Test [1] concerns Canis familiaris. As to the kind of experiment: In vivo antagonism of cisplatin-induced emesis in dog measured as percentage protection for twice the dose of 1 mg/kg in 2 dogs. The class given is functional, Canis lupus familiaris. Summed up:
(§1)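 Nonfasted mature male or female beagles were dosed sc twice, 30 min before and 120 min after cisplatin (3 mg/kg iv; 3 mg/mL in warm 0.9% saline, used immediately). Emesis was observed up to 5 h; events within 2 min counted as one episode. Results were given as mean emetic episodes and % protection versus a dynamic control (historical and concurrent saline means pooled). t test versus saline.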

In test [2] the target is D(2) dopamine receptor (Canis lupus familiaris) (UniProt Q9GJU1). As to the kind of experiment: In vivo antagonism activity against dopamine D2 receptor was measured as emesis in dog when administered subcutaneously. It is filed as functional, organism-based.
Test [3] deals with Mustela putorius furo. The experiment in a line: In vivo antagonism of cisplatin-induced emesis in ferret measured as percentage protection for twice the dose of 3 mg/kg and in 2 ferrets. It is filed as functional. Summed up: (§2)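 Nonfasted castrated male Fitch ferrets (1–1.5 kg) had jugular catheters implanted ≥48 h earlier under anesthesia. Compounds or saline were given iv twice, 5 min before and 90 min after cisplatin (12 mg/kg iv; 12 mg/mL in warm 0.9% saline). Emesis was observed up to 4 h; events within 1 min counted as one episode. Results were given as mean emetic episodes and % protection versus a pooled historical/concurrent control. t test versus saline.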

For test [4], the target named is D(2) dopamine receptor (Rattus norvegicus) (UniProt P61169). The experiment in a line: In vivo antagonistic activity against dopamine D2 receptor was measured as catalepsy in rat when administered subcutaneously. The class given is functional, organism-based. The procedure, abridged:
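Male Long Evans rats (275 g) received graded sc doses in dilute aqueous HCl (pH 4.5-5.5). They were observed 180 min for catalepsy, scored when the animal stayed stationary ≥15 s on a four-cork template.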

Test [5] shares this target. The experiment in a line: In vivo antagonism activity against D2 receptor was measured as stereotypy in rat when administered subcutaneously. It is filed as functional, organism-based. Summed up: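 Male Long Evans rats (275 g) were dosed sc in dilute aqueous HCl (pH 4.5-5.5) 30 min before apomorphine (1 mg/kg sc).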
Test [6] deals with Canis familiaris. As to the kind of experiment: In vivo antagonism of cisplatin-induced emesis in dog measured as emetic episodes, twice the dose of 1 mg/kg in 2 dogs. The class given is functional, Canis lupus familiaris. The procedure, abridged: as §1
The test system of test [7] is Mustela putorius furo. As to the kind of experiment: In vivo antagonism of cisplatin-induced emesis in ferret measured as emetic episodes, twice the dose of 3 mg/kg and in 2 ferrets. It is filed as functional. Summed up: as §2
The test system of test [8] is Mustela putorius furo. As to the kind of experiment: In vivo antagonism of cisplatin-induced emesis in ferret measured as emetic episodes, twice the dose of 0.3 mg/kg and in 3 ferrets. The class given is functional. Summed up: as §2
For test [9], the system named is Mustela putorius furo. The experiment in a line: In vivo protection against cisplatin-induced emesis in ferret measured as percentage protection for twice the dose of 0.9 mg/kg and in 6 ferrets. It is filed as functional. Summed up:
(§3)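 Nonfasted castrated male Fitch ferrets (1–1.5 kg) carried jugular vein catheters implanted at least 48 h earlier under general anesthesia. Test compound or saline was given iv twice, 5 min before and 90 min after cisplatin (12 mg/kg iv; 12 mg/mL in warm saline). Emesis was watched for 4 h, with events within 1 min counted as one episode. % protection is relative to a pooled historical-plus-concurrent control, with t test versus saline.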

Test [10] has as its system Mustela putorius furo. As to the kind of experiment: In vivo protection against cisplatin-induced emesis in ferret measured as p emetic episodes for twice the dose of 0.9 mg/kg and in 6 ferrets. The class given is functional. Summed up: as §3
The subject of test [11] is Mustela putorius furo. As to the kind of experiment: In vivo protection against cisplatin-induced emesis in ferret measured as percentage protection for twice the dose of 0.1 mg/kg and in 3 ferrets. It is filed as functional. The procedure, abridged: as §3
Test [12] has as its system Canis familiaris. As to the kind of experiment: In vivo antagonism of cisplatin-induced emesis in dog measured as percentage protection for twice the dose of 0.1 mg/kg in 2 dogs. The class given is functional, Canis lupus familiaris. Summed up:
as §1

Test [13] deals with Canis familiaris. The experiment in a line: In vivo antagonism of cisplatin-induced emesis in dog measured as emetic episodes, twice the dose of 0.1 mg/kg in 2 dogs. The class given is functional, Canis lupus familiaris. Summed up: as §1
Test [14] deals with Mustela putorius furo. As to the kind of experiment: In vivo protection against cisplatin-induced emesis in ferret measured as percentage protection for twice the dose of 0.3 mg/kg and in 6 ferrets. The class given is functional. The procedure, abridged: as §3
Test [15] has as its system Canis familiaris. The experiment in a line: In vivo protection against cisplatin-induced emesis in dog measured as emetic episodes for twice the dose of 0.3 mg/kg and in 5 […]. The class given is functional, Canis lupus familiaris.
The test system of test [16] is Canis familiaris. The experiment in a line: In vivo protection against cisplatin-induced emesis in dog measured as percentage protection for twice the dose of 0.1 mg/kg and in 3 […]. The class given is functional, Canis lupus familiaris.
The subject of test [17] is Mustela putorius furo. The experiment in a line: In vivo antagonism of cisplatin-induced emesis in ferret measured as emetic episodes, twice the dose of 3 mg/kg and in 3 ferrets. The class given is functional. The procedure, abridged: as §2
For test [18], the system named is Mustela putorius furo. As to the kind of experiment: Cisplatin-induced emesis in ferret measured as stereotypy […] when administered iv […] twice daily. It is filed as functional.
Test [19] deals with Canis familiaris. As to the kind of experiment: In vivo antagonism of cisplatin-induced emesis in dog measured as emetic episodes, twice the dose of 0.3 mg/kg in 2 dogs. It is filed as functional, Canis lupus familiaris. Summed up: as §1
For test [20], the system named is Mustela putorius furo. As to the kind of experiment: In vivo protection against cisplatin-induced emesis in ferret measured as emetic episodes for twice the dose of 2.7 mg/kg and in 3 ferrets. The class given is functional. Summed up:
as §3

Test [21] has as its system Mustela putorius furo. The experiment in a line: In vivo protection against cisplatin-induced emesis in ferret measured as emetic episodes for twice the dose of 0.3 mg/kg and in 6 ferrets. It is filed as functional. The procedure, abridged:
as §3

Test [22] concerns Canis familiaris. The experiment in a line: In vivo protection against cisplatin-induced emesis in dog measured as emetic episodes for twice the dose of 0.1 mg/kg and in 3 […]. It is filed as functional, Canis lupus familiaris.
Test [23] has as its system Mustela putorius furo. The experiment in a line: In vivo antagonism of cisplatin-induced emesis in ferret measured as percentage protection for twice the dose of 3 mg/kg and […]. It is filed as functional. The procedure, abridged:
as §2

Test [24] deals with Mustela putorius furo. As to the kind of experiment: In vivo protection against cisplatin-induced emesis in ferret measured as emetic episodes for twice the dose of 0.1 mg/kg and in 3 ferrets. It is filed as functional. Summed up: as §3
The subject of test [25] is Canis familiaris. The experiment in a line: In vivo protection against cisplatin-induced emesis in dog measured as percentage protection twice the dose of 0.1 mg/kg and in 3 dogs.
The subject of test [26] is Mustela putorius furo. As to the kind of experiment: In vivo antagonism of cisplatin-induced emesis in ferret measured as emetic episodes, twice the dose of 0.1 mg/kg and in 3 ferrets. It is filed as functional. Summed up: as §2
Test [27] deals with Canis familiaris. The experiment in a line: In vivo antagonism of cisplatin-induced emesis in dog measured as percentage protection for twice the dose of 0.3 mg/kg in 2 dogs. It is filed as functional, Canis lupus familiaris. Summed up: as §1
Test [28] relates to Canis familiaris. As to the kind of experiment: cisplatin-induced emesis in dog was measured for when administered twice daily. As to conditions: Canis lupus familiaris.
In test [29] the test system is Mustela putorius furo. As to the kind of experiment: In vivo protection against cisplatin-induced emesis in ferret measured as percentage protection for twice the dose of 2.7 mg/kg and in 0.1 ferrets. As to conditions: in the assay text read “in 3 ferrets” for “in 0.1 ferrets”. It is filed as functional. Summed up: as §3
Test [30] has as its system Mustela putorius furo. The experiment in a line: In vivo antagonism of cisplatin-induced emesis in ferret measured as percentage protection for twice the dose of 3 mg/kg.
Test [31] deals with Canis familiaris. As to the kind of experiment: In vivo protection against cisplatin-induced emesis in dog measured as emetic episodes for twice the dose of 0.9 mg/kg and in 3 […]. It is filed as functional, Canis lupus familiaris.
Test [32] concerns Mustela putorius furo. As to the kind of experiment: In vivo antagonism of cisplatin-induced emesis in ferret measured as percentage protection for twice the dose of 1 mg/kg and in 3 ferrets. It is filed as functional. Conditions: 1 mg/kg. Summed up: as §2
The subject of test [33] is Mustela putorius furo. The experiment in a line: In vivo antagonism of cisplatin-induced emesis in ferret measured as percentage protection for twice the dose of 3 mg/kg and in 3 ferrets. Conditions: 3 mg/kg. The class given is functional. Summed up:
as §2

Test [34] has as its system Mustela putorius furo. As to the kind of experiment: In vivo antagonism of cisplatin-induced emesis in ferret measured as percentage protection for twice the dose of 0.3 mg/kg and in 3 ferrets. Conditions: 0.3 mg/kg. The class given is functional. The procedure, abridged: as §2
Test [35] has as its system Canis familiaris. As to the kind of experiment: In viov antagonism of cisplatin-induced emesis in dog measured as percentage protection for twice the dose of 1 mg/kg in 2 dogs. It is filed as functional, Canis lupus familiaris. The procedure, abridged: as §1
Test [36] concerns Mustela putorius furo. The experiment in a line: In vivo antagonism of cisplatin-induced emesis in ferret measured as emetic episodes, twice the dose of 1 mg/kg and in 3 ferrets. It is filed as functional. Conditions: 1 mg/kg. The procedure, abridged:
as §2

Values joined by “and” are separate entries in the source; they are usually repeats but may differ in a detail not shown here. Equal entries are not always repeated.

Usually IC50 stands for the point on the concentration scale where inhibition reaches its midpoint. The low end stands for higher potency, the high end for lower potency. What is called ED50 is the midpoint of the dose-response relation. Lower therefore signals an effect at a small dose.

D(2) dopamine receptor, sequence (P61169 whole entry): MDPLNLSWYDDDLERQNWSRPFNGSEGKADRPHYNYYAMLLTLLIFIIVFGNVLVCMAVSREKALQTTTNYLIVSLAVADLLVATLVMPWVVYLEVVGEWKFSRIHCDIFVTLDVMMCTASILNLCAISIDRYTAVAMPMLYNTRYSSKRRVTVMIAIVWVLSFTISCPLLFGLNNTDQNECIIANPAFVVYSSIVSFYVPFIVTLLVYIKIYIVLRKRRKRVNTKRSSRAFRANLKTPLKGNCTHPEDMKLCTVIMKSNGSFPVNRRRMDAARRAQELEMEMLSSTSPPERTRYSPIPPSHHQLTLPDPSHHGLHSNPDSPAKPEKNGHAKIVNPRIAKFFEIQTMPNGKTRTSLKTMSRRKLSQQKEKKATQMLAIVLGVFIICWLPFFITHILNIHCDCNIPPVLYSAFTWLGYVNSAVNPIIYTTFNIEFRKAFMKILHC
D(2) dopamine receptor (Rattus norvegicus), sequence (P61169 whole entry): as above
D(2) dopamine receptor (Canis lupus familiaris), sequence (Q9GJU1 whole entry): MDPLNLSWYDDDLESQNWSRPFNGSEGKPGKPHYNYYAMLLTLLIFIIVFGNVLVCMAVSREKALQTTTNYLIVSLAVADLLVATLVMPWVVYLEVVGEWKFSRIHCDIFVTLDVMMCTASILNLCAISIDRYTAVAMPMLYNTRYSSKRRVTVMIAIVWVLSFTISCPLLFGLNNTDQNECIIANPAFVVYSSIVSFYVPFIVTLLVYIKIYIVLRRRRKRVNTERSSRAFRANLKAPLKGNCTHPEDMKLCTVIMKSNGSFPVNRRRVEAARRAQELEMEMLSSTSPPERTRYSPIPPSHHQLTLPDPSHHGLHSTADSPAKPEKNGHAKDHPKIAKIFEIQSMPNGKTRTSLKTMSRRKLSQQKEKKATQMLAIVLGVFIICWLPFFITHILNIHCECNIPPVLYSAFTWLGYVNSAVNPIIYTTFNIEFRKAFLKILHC

For the molecule `CCN(CC)CCNC(=O)c1cc(Cl)c(N)cc1OCOCCOC`, the IC50 on D(2) dopamine receptor was > 1000 nM. The Protection in the test with Canis familiaris [1] came out at 72%; in the test on Mustela putorius furo [3], 100%. For the same molecule, the ED50 in [2] was > 3 mg/kg; in [4], > 40 mg/kg; in [5], > 40 mg/kg. Further, the Emetic episodes in the test with Canis familiaris [6] is listed as 3.5; in the test on Mustela putorius furo [7] it was 0.
For `CCN(CC)CCNC(=O)c1cc(Cl)c(N)cc1OC(C)C(C)=O` (stereo unspecified) [BATANOPRIDE], the Emetic episodes in the test on Mustela putorius furo [8] was determined as 1; in the test on Mustela putorius furo [10] it was 0.5; in the test with Canis familiaris [13] it was 0.5; in the test on Canis familiaris [15], 1.6; with Mustela putorius furo [17], 0.3; with Canis familiaris [19], 1.5. In addition, the Emetic episodes with Mustela putorius furo [20] was found to be 0.3; in the test on Mustela putorius furo [21] it was 2.5; in the test on Canis familiaris [22] it was 5; in the test with Mustela putorius furo [24], 3.3; with Mustela putorius furo [26], 3.3; in the test on Canis familiaris [6] it was 0.5. In the test with Canis familiaris [31], this molecule gave an Emetic episodes of 0. Besides, the Protection in the test on Mustela putorius furo [9] is 93%; in the test on Mustela putorius furo [11], 53%; in the test on Canis familiaris [12], 60%; in the test with Canis familiaris [1] it was 96%; with Mustela putorius furo [14] it was 64%; in the test with Canis familiaris [16] it was 86% and 100%. For the same molecule, the Protection is 96% and 54% with Mustela putorius furo [23]; 58% with Canis familiaris [25]; 87% in the test with Canis familiaris [27]; 96% in the test on Mustela putorius furo [29]; 90% in the test with Mustela putorius furo [30]. Moreover, on D(2) dopamine receptor, the IC50 was > 1000 nM. Further, the ED50 is > 3 mg/kg in test [2]; > 40 mg/kg in [4]; > 40 mg/kg in [5]; 0.14 mg/kg in the test on Mustela putorius furo [18]; 0.05 mg/kg with Canis familiaris [28].
With `CCN(CC)CCNC(=O)c1cc(Cl)c(N)cc1OC(C)C(C)O` (stereo in doubt; 8g), the Emetic episodes turned out to be 0.7 in the test with Mustela putorius furo [8] (0.3 mg/kg); 4 in the test with Canis familiaris [13]; 1 with Mustela putorius furo [17] (3 mg/kg); 0 with Canis familiaris [19] (0.3 mg/kg); 1.3 with Mustela putorius furo [36]; 0 in the test with Canis familiaris [6]. Also, the IC50 on D(2) dopamine receptor was > 1000 nM. Besides, the Protection in the test on Canis familiaris [12] is listed as 62%; with Mustela putorius furo [32], 82%; in the test on Mustela putorius furo [33], 86%; in the test on Mustela putorius furo [34], 49%; in the test on Canis familiaris [35] it was 100%; with Canis familiaris [27] (0.3 mg/kg) it was 100%.
